Assay outcomes from PubChem BioAssay.
SR-BI HDL uptake = inhibitors of SR-BI mediated HDL lipid uptake, primary screen, ldlA[mSR-BI] cells, fluorescence, single point | ldlA[mSR-BI] CHO cells, DiI-HDL uptake fluorescence, 3 h | Scavenger receptor class B member 1 (Mus musculus), Q61009 | AID 488896, 2010 | inhibition, % at 12.5 µM | actives 0.96% (n = 320,000);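 active means mean replicate inhibition of at least 70% and a set share of replicates each scoring 70 or more; inconclusive means meets just one of the two criteria; inactive means fails both criteria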
Target sequence (Q61009 whole entry, looked up): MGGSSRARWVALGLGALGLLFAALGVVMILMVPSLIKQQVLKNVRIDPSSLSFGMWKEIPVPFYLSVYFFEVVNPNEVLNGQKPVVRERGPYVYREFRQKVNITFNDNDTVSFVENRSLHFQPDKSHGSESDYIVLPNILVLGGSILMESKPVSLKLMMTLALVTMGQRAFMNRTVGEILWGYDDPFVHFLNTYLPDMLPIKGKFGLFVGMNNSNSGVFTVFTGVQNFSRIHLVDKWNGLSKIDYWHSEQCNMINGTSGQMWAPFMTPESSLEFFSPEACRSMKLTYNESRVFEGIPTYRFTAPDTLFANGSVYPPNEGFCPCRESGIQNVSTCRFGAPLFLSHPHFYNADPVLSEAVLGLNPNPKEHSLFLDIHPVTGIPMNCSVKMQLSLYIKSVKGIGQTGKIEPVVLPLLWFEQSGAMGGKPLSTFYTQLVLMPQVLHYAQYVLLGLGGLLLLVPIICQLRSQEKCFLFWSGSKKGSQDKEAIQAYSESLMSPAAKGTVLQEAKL
SR-BI DiI-HDL act = activators of SR-BI mediated DiI-HDL uptake, primary screen, ldlA[mSR-BI] CHO cells, DiI fluorescence. actives 0.096% (n = 320,000). AID 504775, 2011. 3 h; 100 = double the neutral-control signal. activation, % at 12.5 µM;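 active means mean replicate activation of at least 60% and every replicate at or above 60%; inconclusive means mean or all-replicate condition met, but not both; inactive means mean below 60% and not all replicates reaching 60%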
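Assay system: CHO ldlA[mSR-BI] cells, LDL receptor-null, SR-BI overexpressing; medium: Ham's F12 with 0.5% BSA, HEPES 25 mM, pH 7.4; also added: DiI-HDL 10 µg/mL; timing: 3 h uptake period with compound, 37 °C; signal: DiI fluorescence, bottom read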
dFosB act = activators of delta FosB homodimer, primary screen, biochemical, fluorescence polarization, TAMRA-CDK5 oligo, single point; Protein FosB (Mus musculus), P13346; purified delta FosB; percent of positive-control signal above neutral wells; activation, % at 25 µM; actives 0.99% (n = 340,000); AID 493131, 2011;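 active means mean activation above about 17%, with every replicate also reaching it, limit read from the data, passing the limit was not always enough; inconclusive means only one of the two conditions met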
Dyrk1A ADPGlo = rat Dyrk1A kinase inhibitors, primary screen, biochemical, single point, plate reader. Dual specificity tyrosine-phosphorylation-regulated kinase 1A (Rattus norvegicus), Q63470. ADP-Glo luminescence, NFATc1 peptide. inhibition, % at 12.5 µM. actives 0.43% (n = 310,000)
NSD2 inh = NSD2 histone methyltransferase inhibitors, primary screen, biochemical, AlphaScreen, single concentration, set 2 | Histone-lysine N-methyltransferase NSD2 (Homo sapiens), O96028 | NSD2 peptide methylation, 120 min | inhibition, % at 12.5 µM | actives 0.54% (n = 310,000)
CDK5 p35 inh = inhibitors of human CDK5/p35 kinase, primary screen, biochemical, single concentration | Recombinant CDK5/p35, ADP-Glo luminescence, 60 min | inhibition, % at 10 µM | actives 0.01% (n = 330,000) | AID 488839, 2010;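 active means highest replicate inhibition of at least 50% and at least 75% of replicates reaching 50%; inconclusive means only one of the two criteria met; inactive means both criteria failed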
Numbers stand for hits; i = inactive; ? = inconclusive; nt = no result given. Shown are actives, neighbours in structure and some others; about 2.5% of the full set was active somewhere. Unless noted, no stated cut-off is given here; in the data, active means inhibition above about 50%; inactive means the rest.

SMILES | SR-BI HDL uptake | SR-BI DiI-HDL act | dFosB act | Dyrk1A ADPGlo | NSD2 inh | CDK5 p35 inh
COC(=O)c1cn(C(=O)/C=C/c2ccc(OC)c(OC)c2)c2ccccc12 | 92.6 | i | i | i | nt | i
O=C(O)c1cccc(NC(=O)c2cc(S(=O)(=O)N3CCOCC3)cs2)c1 | i | i | i | i | i | i
COc1ccccc1NC(=O)C1CCN(S(=O)(=O)c2cccs2)CC1 | i | i | i | i | i | i
N#C/C(=C/C1=C(N2CCOCC2)C(=C/c2ccccc2)/CC1)C(=O)Nc1ccccc1F | 75 | i | i | i | i | i
CN1/C(=C/c2cc[n+](C)c3ccccc23)C=Cc2ccccc21 | i | i | 51.1 | i | nt | i
O=C(O)c1ccc(S(=O)(=O)N2CCC(NC(=O)C3CCCCC3)CC2)cc1 | nt | nt | i | i | i | i
COc1ccc(-c2cc(C(=O)NCc3cccc(Cl)c3)[nH]n2)c(C)c1 | nt | nt | nt | nt | i | nt
COc1ccc(-c2[nH]n(-c3ccc([N+](=O)[O-])cc3)c(=O)c2C=NCC2CCCO2)cc1 (centres undefined) | 82 | i | i | i | i | i
CSc1cccc(NC(=S)NCCCN2CCN(c3ccc(F)cc3)CC2)c1 | i | 201 | i | i | i | i
COC(=O)c1cn(C(=O)OC)c2ccccc12 | i | i | i | i | i | i
Cc1cc(C)cc(NC(=O)Cn2nnc(C(=O)NCCc3ccccc3)c2N)c1 | i | i | 82.9 | i | i | i
COc1nc(Nc2ccc([N+](=O)[O-])cc2)nc(NC2CCCCC2)n1 | i | i | 29 | i | i | i
CS(=O)(=O)c1ccc2nc(NC(=O)c3ccccc3)sc2c1 | i | i | i | i | nt | i
O=C(NNC(=O)c1ccccc1O)c1ccc(NS(=O)(=O)c2ccc(F)cc2)cc1 | 87 | i | i | i | i | i
CNC(=O)c1ccc(-c2sc3nc(N4CCOCC4)c4c(c3c2N)CCCC4)o1 | 86.8 | i | i | i | i | i
C[C@]12CC[C@H](O)CC1=CCC1C2CC[C@@]2(C)C1CC[C@@H]2NCc1ccccc1 (some centres undefined) | nt | nt | nt | nt | i | nt
O=C(CCN1CCN(C(c2ccccc2)c2ccccc2)CC1)N/N=C/c1ccc(O)cc1O | i | i | 37 | i | i | i
Cc1ccc(C(=O)Nc2cccc(-c3ccc(N4CCOCC4)nn3)c2)cc1[N+](=O)[O-] | 73 | i | i | i | i | i
Oc1ccc(Nc2ccnc3cc(Cl)ccc23)cc1 | i | i | ? | i | i | i
CC(C)c1ccc(NC(=O)C(c2ccccc2)N(C)C(=O)CCc2c[nH]c3ccccc23)cc1 (centres undefined) | i | i | i | i | nt | i
Nn1c(SCC(=O)Nc2ccccc2-c2ccccc2)nnc1-c1cc(-c2ccccc2)n[nH]1 | nt | nt | nt | nt | i | nt
Cc1cc(C(=O)OCC(=O)Nc2c(Cl)cccc2Cl)c(C)o1 | i | i | 22 | i | i | i
CC(=O)Nc1ccc(NC(=O)C(C)OC(=O)CNC(=O)c2sc3ccccc3c2Cl)cc1 (centres undefined) | i | i | i | i | i | i
COc1ccccc1-n1c2nc3ccccc3nc2c2c(=O)n(-c3cc(C)cc(C)c3)cnc21 | 79 | i | i | i | i | i
COc1cc(C(=O)Oc2ccc(/C=N/NC(=O)c3ccncc3)cc2)cc(OC)c1OC | 73 | i | i | i | i | i
SMILES | SR-BI HDL uptake | SR-BI DiI-HDL act | dFosB act | Dyrk1A ADPGlo | NSD2 inh | CDK5 p35 inh
Nc1[nH]c(C(=O)c2ccc(Cl)cc2)c(-c2ccc(Br)cc2)c1C(=O)NCc1ccc(Cl)cc1Cl | nt | nt | nt | nt | i | nt
C=CCNC(=S)Nc1ccc2nsnc2c1 | i | i | i | i | i | i
O=C(NNC(=O)c1ccccc1O)c1ccc(S(=O)(=O)Nc2ccccc2F)cc1 | i | i | i | i | i | i
COC(=O)c1cc2c(c3c4cc(OC)ccc4n(S(=O)(=O)c4cccc(C)c4)c13)C(=O)N(Cc1ccccc1OC)C2 | nt | nt | nt | nt | i | nt
CCn1c(=O)c2cc(C(=O)NC(C)C)sc2c2ccccc21 | i | i | i | i | i | i
CNc1c(NS(=O)(=O)c2ccc(F)cc2)c(=O)oc2ccccc12 | i | i | i | i | nt | i
CCn1nc(C)c(/C=N/NC(=O)c2ccc3c(c2)c(C)c(C)n3Cc2ccccc2)c1C | 79 | i | i | i | i | i
Cc1ccc(Cn2c(SCC(=O)Nc3cc(C)on3)nc3ccccc3c2=O)cc1 | i | i | 65 | i | i | i
COCC(C)N1CC(O)=C(c2nc(-c3ccc(Cl)cc3)cs2)C1=N (centres undefined) | 81.5 | i | i | nt | i | i
CSc1ccccc1C(=O)Nc1cccc([N+](=O)[O-])c1 | i | i | i | i | i | i
COc1cc(OC)cc(C(=O)NC2CC3CCC(C2)N3C)c1 (centres undefined) | i | i | i | nt | i | i
Cc1ccc(-c2cc(C(=O)N/N=C/c3ccoc3)c3ccccc3n2)cc1 | ? | nt | i | i | i | i
Cc1cc(=O)n2nc(N3CCCC(C(=O)NCc4ccc(F)cc4)C3)sc2n1 (centres undefined) | i | i | i | i | i | i
Cc1cccc(N2CC(C(=O)NCCC3=CCCCC3)CC2=O)c1C (centres undefined) | i | i | i | i | i | i
CN(C)CCCNc1c2ccccc2nc2ccccc12 | i | i | 71.9 | i | nt | i
O=C(COc1ccc2ccc(=O)oc2c1)NCCc1c[nH]c2ccc(F)cc12 | i | i | i | i | i | i
O=c1c2cc(Br)ccc2[nH]c(=S)n1Cc1cccnc1 | i | i | 43 | i | i | i
COC(=O)[C@H](Cc1c[nH]c2ccccc12)NC(=O)CCCc1c[nH]c2ccccc12 | i | i | i | i | i | i
CCOc1ccccc1NC(=O)Cn1nnc(C(=O)NCCc2ccc(OCC)c(OCC)c2)c1N | 85.4 | i | i | nt | nt | nt
Oc1cccc(/C=N/Nc2cc(N3CCCC3)nc(N3CCCC3)n2)c1 | i | i | 57 | i | i | i
CC(C)n1ncc2c(C(=O)Nc3cccc(S(=O)(=O)N(C)C)c3)cc(C3CC3)nc21 | 76 | i | i | nt | i | i
Cc1ccc(N2C(=O)N(CC(=O)Nc3ccc(C)cc3[N+](=O)[O-])C(=O)C2C)cc1 (centres undefined) | i | i | i | i | i | i
